Assay results published in ChEMBL document CHEMBL4765435, “Synthesis and in vitro anti-bladder cancer activity evaluation of quinazolinyl-arylurea derivatives” (Eur J Med Chem, 2020).
The source made the active and inactive calls. The calls are words filed in the database; no cut-off is given here.

Tests used:
[1] = Selectivity index, ratio of IC50 for cytotoxicity against human HCV-29 cells to IC50 for cytotoxicity against human T-24 cells
Procedure, shortened: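 SI is the ratio of IC50 in the non-tumoral cell line to IC50 in the tumoral T24 line, both from proliferation-inhibition assays.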

T-24 [2] = assay: Induction of apoptosis in human T-24 cells assessed as early apoptotic cells at 3 uM incubated for 8 hrs by annexin V-FITC and PI staining based flow cytometry analysis (reference value: 3.37 %); format: functional
T-24 [3] = assay: Induction of apoptosis in human T-24 cells assessed as early apoptotic cells at 6 uM incubated for 8 hrs by annexin V-FITC and PI staining based flow cytometry analysis (reference value: 3.37 %); format: functional
T-24 [4] = assay: Induction of apoptosis in human T-24 cells assessed as necrotic cells at 6 uM incubated for 8 hrs by annexin V-FITC and PI staining based flow cytometry analysis (reference value: 0.84 %); format: functional
T-24 [5] = assay: Induction of apoptosis in human T-24 cells assessed as early apoptotic cells at 3 uM in presence of zVAD incubated for 8 hrs by annexin V-FITC and PI staining based flow cytometry analysis (reference value: 3.37 %); format: functional
T-24 [6] = assay: Induction of apoptosis in human T-24 cells assessed as late apoptotic cells at 6 uM in presence of vZAD incubated for 8 hrs by annexin V-FITC and PI staining based flow cytometry analysis (reference value: 1.71 %); format: functional
T-24 [7] = assay: Induction of apoptosis in human T-24 cells assessed as increase in vZAD-reduced caspase-8 activation pretreated with vZAD for 1 hr followed by compound addition and measured upto 8 hrs by Western blot analysis; format: functional, cell-based; settings: dose 2-10 µM, time hrs <=8
T-24 [8] = assay: Induction of apoptosis in human T-24 cells assessed as downregulation of Bcl2 at 2 to 6 uM measured upto 8 hrs by Western blot analysis; format: functional, cell-based; settings: dose 2-6 µM, time hrs <=8
T-24 [9] = assay: Induction of ferroptosis in human T-24 cells assessed as increase in intracellular iron level at 8 uM in presence of Fer-1 by ICP-MS analysis (reference value: 860.2 +/- 62.3 pg); format: functional
T-24 [10] = assay: Induction of ferroptosis in human T-24 cells assessed as increase in intracellular iron level at 12 uM in presence of Fer-1 by ICP-MS analysis (reference value: 860.2 +/- 62.3 pg); format: functional
T-24 [11] = assay: Induction of ferroptosis in human T-24 cells assessed as downregulation of GPx4 by Western blot analysis; format: functional, cell-based; settings: dose 6-12 µM
T-24 [12] = assay: Induction of ferroptosis in human T-24 cells assessed as upregulation of DMT1 by Western blot analysis; format: functional, cell-based; settings: dose 6-12 µM
T-24 [13] = assay: Induction of ferroptosis in human T-24 cells assessed as downregulation of xCT at 6 to 8 uM in presence of Fer-1 by Western blot analysis; format: functional, cell-based; settings: dose 6-8 µM
T-24 [14] = assay: Induction of ferroptosis in human T-24 cells assessed as downregulation of xCT at <6 uM by Western blot analysis; format: functional, cell-based; settings: dose microM <6
T-24 [15] = assay: Induction of ferroptosis in human T-24 cells assessed as increase in IREB2 expression by Western blot analysis; format: functional, cell-based; settings: dose 6-12 µM
T-24 [16] = assay: Induction of ferroptosis in human T-24 cells assessed as reduction in HSB1 phosphorylation at 6 to 12 uM by Western blot analysis; format: functional, cell-based; settings: dose 6-12 µM
T-24 [17] = assay: Induction of autophagy in human T-24 cells assessed as LC3BII/LC3B1 ratio at 10 uM by Western blot analysis (reference value: 0.89 +/- 0.05); format: functional
T-24 [18] = assay: Induction of autophagy in human T-24 cells assessed as LC3BII/LC3B1 ratio at 12 uM by Western blot analysis (reference value: 0.89 +/- 0.05); format: functional
T-24 [19] = assay: Induction of autophagy in human T-24 cells assessed as increase in LC3B-II/LC3B-I ratio by Western blot analysis; format: functional, cell-based
Procedure, shortened: (§1)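 Western blot of LC3B-I and LC3B-II in T24 lysates after treatment at 6, 8, 10 and 12 µM alongside an untreated control. LC3B-II level and the LC3B-II/I band ratio are reported.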

T-24 [20] = assay: Induction of autophagy in human T-24 cells assessed as increase in LC3B-II level by Western blot analysis; format: functional, cell-based; procedure, shortened: as §1
T-24 [21] = assay: Induction of autophagy in human T-24 cells assessed as decrease in p62 level at 6 uM in presence of rapamycin incubated for 12 hrs by Western blot analysis; format: functional, cell-based
T-24 [22] = assay: Induction of autophagy in human T-24 cells assessed as decrease in ULK1 level at 6 to 12 uM incubated for 12 hrs by Western blot analysis; format: functional, cell-based; settings: dose 6-12 µM
T-24 [23] = assay: Induction of autophagy in human T-24 cells assessed as effect on PI3K level at 6 to 12 uM incubated for 12 hrs by Western blot analysis; format: functional, cell-based; settings: dose 6-12 µM
T-24 [24] = assay: Induction of ROS accumulation in human T-24 cells at 8 uM incubated for 16 hrs by DCFH-DA dye based luminescence spectrometry relative to control; format: functional
Procedure, shortened: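 T24 cells loaded with the DCF probe after exposure to 4, 8 or 12 μM, sampled at times up to 16 h. Intracellular DCF fluorescence is quantified on a luminescence spectrometer and expressed as % of the negative control.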

T-24 [25] = assay: Induction of ferroptosis in human T-24 cells assessed as cellular GPx4 level at 1 uM by HPLC-EC analysis (reference value: 1.71 +/- 0.07 U/mg); format: functional
T-24 [26] = assay: Induction of ferroptosis in human T-24 cells assessed as cellular GPx4 level at 4 uM by HPLC-EC analysis (reference value: 1.71 +/- 0.07 U/mg); format: functional
T-24 [27] = assay: Induction of ferroptosis in human T-24 cells assessed as cellular GPx4 level at 6 uM by HPLC-EC analysis (reference value: 1.71 +/- 0.07 U/mg); format: functional
T-24 [28] = assay: Induction of ferroptosis in human T-24 cells assessed as cellular GPx4 level at 8 uM by HPLC-EC analysis (reference value: 1.71 +/- 0.07 U/mg); format: functional
T-24 [29] = assay: Induction of ferroptosis in human T-24 cells assessed as cellular GPx4 level at 12 uM by HPLC-EC analysis (reference value: 1.71 +/- 0.07 U/mg); format: functional
T-24 [30] = assay: Induction of mitochondrial membrane potential disruption in human T-24 cells assessed as ratio of green/red fluorescence intensity at 8 uM by JC-1 dye based flow cytometry analysis (reference value: 0.29 +/- 0.04); format: functional
T-24 [31] = assay: Induction of mitochondrial membrane potential disruption in human T-24 cells assessed as ratio of green/red fluorescence intensity at 12 uM by JC-1 dye based flow cytometry analysis (reference value: 0.29 +/- 0.04); format: functional
T-24 [32] = assay: Induction of mitochondrial membrane potential disruption in human T-24 cells assessed as ratio of green/red fluorescence intensity by JC-1 dye based flow cytometry analysis; format: functional, cell-based; settings: dose 4-12 µM
Procedure, shortened: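 T24 cells exposed to 0, 4, 8 and 12 µM and stained with JC-1. Red J-aggregate fluorescence (high ΔΨm, p1 region) and green monomer fluorescence (low ΔΨm, p2 region) were read by flow cytometry and quantified on a fluorescence spectrophotometer. Result is given as the green/red intensity ratio.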

Compound: O=C(Nc1cccc(CNc2ncnc3ccccc23)c1)Nc1ccc(Cl)c(Cl)c1
- Ratio IC50 [1]: 5.84
- Activity (T-24 [2]): 3.46%
- Activity (T-24 [3]): 26.6%
- Activity (T-24 [4]): 7.76%
- Activity (T-24 [5]): 2.84%
- Activity (T-24 [6]): 6.64%
- Activity (T-24 [7]): Dose-dependent effect
- Activity (T-24 [8]): Active
- Activity (T-24 [9]): 1079.4 pg
- Activity (T-24 [10]): 1275.9 pg
- Activity (T-24 [11]): Dose-dependent effect
- Activity (T-24 [12]): Dose-dependent effect
- Activity (T-24 [13]): Active
- Activity (T-24 [14]): inactive
- Activity (T-24 [15]): Dose-dependent effect
- Activity (T-24 [16]): Active
- fold change (FC) (T-24 [17]): 6.38
- fold change (FC) (T-24 [18]): 7.79
- Activity (T-24 [19]): Dose-dependent effect
- Activity (T-24 [20]): Dose-dependent effect
- Activity (T-24 [21]): Active
- Activity (T-24 [22]): Active
- Activity (T-24 [23]): Active
- Activity (T-24 [24]): 213.3%
- Activity (T-24 [25]): 1.9 U/mg
- Activity (T-24 [26]): 1.82 U/mg
- Activity (T-24 [27]): 1.62 U/mg
- Activity (T-24 [28]): 1.49 U/mg
- Activity (T-24 [29]): 1.27 U/mg
- fold change (FC) (T-24 [30]): 21
- fold change (FC) (T-24 [31]): 29.4
- Activity (T-24 [32]): Dose-dependent effect
